Measured values taken from ChEMBL document CHEMBL2010768, “Optimization of Potent Inhibitors of P. falciparum Dihydroorotate Dehydrogenase for the Treatment of Malaria” (ACS Med Chem Lett, 2011).
Active and inactive are the calls of the source. No cut-off for these calls is given here.

Columns and labels:
[1] = target: Cytochrome P450 2D6 (Homo sapiens, UniProt P10635); assay: Inhibition of human CYP2D6 using bufuralol as substrate after 10 mins by LC-MS/MS analysis; format: ADME
[2] = target: T1, Dihydroorotate dehydrogenase (Plasmodium falciparum, UniProt Q54A96); assay: Inhibition of Plasmodium falciparum DHODH after 20 mins by 2,6-dichloroindophenol-reduction based assay
T1 sequence (Q54A96 whole entry): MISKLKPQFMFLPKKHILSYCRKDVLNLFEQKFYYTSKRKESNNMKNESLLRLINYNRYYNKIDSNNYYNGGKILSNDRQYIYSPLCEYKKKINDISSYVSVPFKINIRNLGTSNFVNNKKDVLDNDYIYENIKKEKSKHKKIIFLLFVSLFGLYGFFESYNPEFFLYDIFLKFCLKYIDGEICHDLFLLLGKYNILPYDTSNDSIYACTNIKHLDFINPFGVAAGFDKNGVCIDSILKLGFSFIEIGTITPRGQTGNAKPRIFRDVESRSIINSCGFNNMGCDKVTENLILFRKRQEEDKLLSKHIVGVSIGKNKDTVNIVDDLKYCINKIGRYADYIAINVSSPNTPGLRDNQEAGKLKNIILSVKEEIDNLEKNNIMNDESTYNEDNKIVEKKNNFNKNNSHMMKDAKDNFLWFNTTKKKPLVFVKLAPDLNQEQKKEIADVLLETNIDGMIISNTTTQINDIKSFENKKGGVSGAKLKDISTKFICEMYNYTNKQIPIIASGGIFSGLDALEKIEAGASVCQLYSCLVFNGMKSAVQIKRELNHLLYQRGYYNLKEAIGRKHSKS

[3] = Volume of distribution at steady state in rat at 1 mg/kg, iv by LC-MS/MS analysis; format: ADME, organism-based; set-up: dose 1 mg/kg, route intravenous; conditions: in vivo, read-out: Vdss
[4] = test system: Plasmodium berghei; assay: Inhibition of Plasmodium berghei DHODH after 20 mins by 2,6-dichloroindophenol-reduction based assay
[5] = Plasma protein binding in mouse by LC-MS/MS analysis; format: ADME, cell-free; conditions: read-out: PPB (converted)
[6] = Cmax in dog at 3 mg/kg, po by LC-MS/MS analysis; format: ADME, organism-based, Canis lupus familiaris; set-up: dose 3 mg/kg, route oral; conditions: in vivo
[7] = Plasma protein binding in rat by LC-MS/MS analysis; format: ADME, cell-free; conditions: read-out: PPB (converted)
[8] = test system: Plasmodium falciparum; assay: Antimalarial activity against Plasmodium falciparum 3D70087/N9 infected in po dosed NOD-scid IL-2Rgamma-null mouse model compound administered bid for 4 to 7 days by FACS analysis; format: functional; conditions: 3D7 0087/N9, 4TO7, po
Outline: (§1)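 Oral dosing in mouse malaria models. Efficacy is expressed as ED50, ED90 and ED99 in mg/kg/day.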

[9] = target: Cytochrome P450 3A4 (Homo sapiens, UniProt P08684); assay: Inhibition of human CYP3A4 using midazolam as substrate after 5 mins by LC-MS/MS analysis; format: ADME
[10] = test system: Salmonella typhimurium; assay: Mutagenic activity in Salmonella typhimurium 100 up to 100 uM by Ames test; format: toxicity, organism-based; conditions: salmonella enterica subsp. enterica serovar typhimurium
[11] = test system: Salmonella typhimurium; assay: Mutagenic activity in S9-induced Salmonella typhimurium 100 up to 100 uM by Ames test; format: toxicity, organism-based; conditions: salmonella enterica subsp. enterica serovar typhimurium
[12] = test system: Plasmodium vivax; assay: Inhibition of Plasmodium vivax DHODH after 20 mins by 2,6-dichloroindophenol-reduction based assay
[13] = test system: Plasmodium berghei; assay: Antimalarial activity against Plasmodium berghei ANKA infected in orally dosed mouse model compound administered at 9 hrs post-infection on first day followed by bid for subsequent 3 days; format: functional; conditions: po; outline: as §1
[14] = target: Cytochrome P450 2C19 (Homo sapiens, UniProt P33261); assay: Inhibition of human CYP2C19 using S-mephenytoin as substrate after 45 mins by LC-MS/MS analysis; format: ADME
[15] = test system: Salmonella typhimurium; assay: Mutagenic activity in S9-induced Salmonella typhimurium 1535 up to 100 uM by Ames test; format: toxicity, organism-based; conditions: salmonella enterica subsp. enterica serovar typhimurium
[16] = test system: Canis familiaris; assay: AUC (0 to infinity) in dog at 1 mg/kg, iv by LC-MS/MS analysis; format: ADME, organism-based, Canis lupus familiaris, Plasma; set-up: dose 1 mg/kg, route intravenous, time infinity; conditions: in vivo
[17] = Half life in dog at 1 mg/kg, iv by LC-MS/MS analysis; format: ADME, organism-based, Canis lupus familiaris; set-up: dose 1 mg/kg, route intravenous; conditions: in vivo
[18] = Toxicity in po dosed rat administered qd for 7 days measured after 7 days washout period; format: organism-based; conditions: in vivo
Outline: (§2)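 Rats dosed orally once daily for 7 days at 0 (control), 50, 150, 450 and 600 mg/kg, then a 7-day washout. NOAEL determined, with Cmax and AUC reported at that exposure.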

[19] = Half life in rat at 1 mg/kg, iv by LC-MS/MS analysis; format: ADME, organism-based; set-up: dose 1 mg/kg, route intravenous; conditions: in vivo
[20] = target: T2, Cytochrome P450 1A2 (Homo sapiens, UniProt P05177); assay: Inhibition of human CYP1A2 using phenacetin as substrate after 10 mins by LC-MS/MS analysis; format: ADME
T2 sequence (P05177 whole entry): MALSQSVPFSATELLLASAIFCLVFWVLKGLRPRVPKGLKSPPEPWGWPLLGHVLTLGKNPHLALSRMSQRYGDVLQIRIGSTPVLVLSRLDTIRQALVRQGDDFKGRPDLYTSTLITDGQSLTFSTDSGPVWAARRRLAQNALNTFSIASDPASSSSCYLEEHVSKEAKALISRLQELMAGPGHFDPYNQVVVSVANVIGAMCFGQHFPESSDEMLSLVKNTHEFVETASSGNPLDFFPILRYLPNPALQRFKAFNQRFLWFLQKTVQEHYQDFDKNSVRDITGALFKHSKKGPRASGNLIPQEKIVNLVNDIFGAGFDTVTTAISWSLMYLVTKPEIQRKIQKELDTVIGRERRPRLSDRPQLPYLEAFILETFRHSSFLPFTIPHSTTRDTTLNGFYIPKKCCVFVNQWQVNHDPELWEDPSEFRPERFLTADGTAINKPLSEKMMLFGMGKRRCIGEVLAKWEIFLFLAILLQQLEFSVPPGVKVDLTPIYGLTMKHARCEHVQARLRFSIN

[21] = AUC (0 to infinity) in rat at 3 mg/kg, po by LC-MS/MS analysis; format: ADME, organism-based; set-up: time infinity, dose 3 mg/kg, route oral; conditions: plasma
[22] = test system: Canis familiaris; assay: AUC (0 to infinity) in dog at 3 mg/kg, po by LC-MS/MS analysis; format: ADME, organism-based, Canis lupus familiaris, Plasma; set-up: time infinity, dose 3 mg/kg, route oral; conditions: in vivo
[23] = AUC in rat at 50 to 600 mg/kg, po qd for 7 days measured after 7 days washout period; format: ADME, organism-based; set-up: dose 50-600 mg/kg, route oral; conditions: plasma; outline: as §2
[24] = Clearance in human liver microsomes by LC-MS/MS analysis; format: ADME, Microsome
Outline: (§3)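 Liver microsome incubation. Predicted clearance is derived from a well-stirred model corrected for microsomal and protein binding.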

[25] = Oral bioavailability in rat at 3 mg/kg by LC-MS/MS analysis; format: ADME, organism-based; conditions: in vivo
[26] = AUC (0 to infinity) in rat at 1 mg/kg, iv by LC-MS/MS analysis; format: ADME, organism-based; set-up: time infinity, dose 1 mg/kg, route intravenous; conditions: plasma
[27] = Clearance in mouse liver microsomes by LC-MS/MS analysis; format: ADME, Microsome; outline: as §3
[28] = Plasma protein binding in human by LC-MS/MS analysis; format: ADME, cell-free; conditions: read-out: PPB (converted)
[29] = Unbound fraction in human plasma; format: ADME, cell-free
[30] = test system: Salmonella typhimurium; assay: Mutagenic activity in Salmonella typhimurium 1535 up to 100 uM by Ames test; format: toxicity, organism-based; conditions: salmonella enterica subsp. enterica serovar typhimurium
[31] = test system: Plasmodium falciparum; assay: Antiplasmodial activity against Plasmodium falciparum Dd2 infected in […] after 72 hrs by SYBR green assay; format: functional, organism-based; conditions: Dd2, 72 h
[32] = Volume of distribution at steady state in dog at 1 mg/kg, iv by LC-MS/MS analysis; format: ADME, organism-based, Canis lupus familiaris; set-up: dose 1 mg/kg, route intravenous; conditions: in vivo, read-out: Vdss
[33] = target: Cytochrome P450 2C9 (Homo sapiens, UniProt P11712); assay: Inhibition of human CYP2C9 using diclofenac as substrate after 10 mins by LC-MS/MS analysis; format: ADME
[34] = Clearance in rat at 1 mg/kg, iv by LC-MS/MS analysis; format: ADME, organism-based; set-up: dose 1 mg/kg, route intravenous; conditions: in vivo
[35] = test system: Salmonella typhimurium; assay: Mutagenic activity in S9-induced Salmonella typhimurium TA98 up to 100 uM by Ames test; format: toxicity, organism-based; conditions: salmonella enterica subsp. enterica serovar typhimurium
[36] = Permeability of the compound by parallel artificial membrane permeation assay; format: ADME; conditions: PAMPA; read-out: permeability
[37] = test system: Salmonella typhimurium; assay: Mutagenic activity in Salmonella typhimurium TA98 up to 100 uM by Ames test; format: toxicity, organism-based; conditions: salmonella enterica subsp. enterica serovar typhimurium
[38] = Cmax in rat at 3 mg/kg, po by LC-MS/MS analysis; format: ADME, organism-based; set-up: dose 3 mg/kg, route oral; conditions: in vivo
[39] = test system: Plasmodium falciparum; assay: Antiplasmodial activity against Plasmodium falciparum 3D7 infected in […] after 72 hrs by SYBR green assay; format: functional, organism-based; conditions: 3D7, 72 h
[40] = test system: Canis familiaris; assay: Oral bioavailability in dog at 3 mg/kg by LC-MS/MS analysis; format: ADME, organism-based, Canis lupus familiaris; conditions: in vivo
[41] = Cmax in rat at 50 to 600 mg/kg, po qd for 7 days measured after 7 days washout period; format: ADME, organism-based; set-up: dose 50-600 mg/kg, route oral; conditions: in vivo; outline: as §2
[42] = Plasma protein binding in dog by LC-MS/MS analysis; format: ADME, cell-free, Canis lupus familiaris; conditions: read-out: PPB (converted)
[43] = Clearance in dog at 1 mg/kg, iv by LC-MS/MS analysis; format: ADME, organism-based, Canis lupus familiaris; set-up: dose 1 mg/kg, route intravenous; conditions: in vivo

Chain of Cytochrome P450 2D6 (P10635 whole entry): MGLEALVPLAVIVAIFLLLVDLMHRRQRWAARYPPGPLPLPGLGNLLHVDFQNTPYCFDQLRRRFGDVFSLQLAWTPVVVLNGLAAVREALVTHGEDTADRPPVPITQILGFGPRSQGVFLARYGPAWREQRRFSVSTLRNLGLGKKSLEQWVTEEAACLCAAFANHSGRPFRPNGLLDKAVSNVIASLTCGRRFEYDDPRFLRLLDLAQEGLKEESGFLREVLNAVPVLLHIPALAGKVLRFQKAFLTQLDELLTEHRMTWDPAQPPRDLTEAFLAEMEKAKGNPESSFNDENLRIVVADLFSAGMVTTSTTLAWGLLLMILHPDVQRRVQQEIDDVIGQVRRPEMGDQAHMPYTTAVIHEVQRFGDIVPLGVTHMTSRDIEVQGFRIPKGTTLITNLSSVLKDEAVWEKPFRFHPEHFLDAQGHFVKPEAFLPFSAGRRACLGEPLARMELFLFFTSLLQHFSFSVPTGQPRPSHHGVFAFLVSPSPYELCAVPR
Chain of Cytochrome P450 2C19 (P33261 whole entry): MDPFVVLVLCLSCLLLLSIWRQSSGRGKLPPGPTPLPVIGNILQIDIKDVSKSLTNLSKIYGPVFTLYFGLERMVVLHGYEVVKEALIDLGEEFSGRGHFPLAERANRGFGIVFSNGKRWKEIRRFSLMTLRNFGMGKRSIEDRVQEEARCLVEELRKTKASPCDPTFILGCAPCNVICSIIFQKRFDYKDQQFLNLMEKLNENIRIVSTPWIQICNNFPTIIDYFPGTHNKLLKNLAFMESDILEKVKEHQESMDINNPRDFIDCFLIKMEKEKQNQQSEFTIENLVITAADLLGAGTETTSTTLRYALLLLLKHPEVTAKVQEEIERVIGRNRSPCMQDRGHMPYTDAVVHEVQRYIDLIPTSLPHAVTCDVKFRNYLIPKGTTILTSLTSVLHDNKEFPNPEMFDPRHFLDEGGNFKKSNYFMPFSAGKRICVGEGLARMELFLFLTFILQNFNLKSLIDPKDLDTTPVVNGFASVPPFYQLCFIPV
Chain of Cytochrome P450 3A4 (P08684 whole entry): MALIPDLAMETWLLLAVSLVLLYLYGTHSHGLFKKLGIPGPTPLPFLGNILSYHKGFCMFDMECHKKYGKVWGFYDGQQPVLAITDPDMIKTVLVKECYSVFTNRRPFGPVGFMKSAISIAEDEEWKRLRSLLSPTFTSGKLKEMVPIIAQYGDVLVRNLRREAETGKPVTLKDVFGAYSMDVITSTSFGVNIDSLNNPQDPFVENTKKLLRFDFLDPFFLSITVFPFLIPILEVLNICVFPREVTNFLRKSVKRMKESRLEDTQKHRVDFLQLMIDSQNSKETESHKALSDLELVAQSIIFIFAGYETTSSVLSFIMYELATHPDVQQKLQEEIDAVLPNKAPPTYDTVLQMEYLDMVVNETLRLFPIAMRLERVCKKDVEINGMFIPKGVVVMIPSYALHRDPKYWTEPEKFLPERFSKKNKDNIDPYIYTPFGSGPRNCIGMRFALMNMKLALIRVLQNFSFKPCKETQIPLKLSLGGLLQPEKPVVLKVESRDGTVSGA
Chain of Cytochrome P450 2C9 (P11712 whole entry): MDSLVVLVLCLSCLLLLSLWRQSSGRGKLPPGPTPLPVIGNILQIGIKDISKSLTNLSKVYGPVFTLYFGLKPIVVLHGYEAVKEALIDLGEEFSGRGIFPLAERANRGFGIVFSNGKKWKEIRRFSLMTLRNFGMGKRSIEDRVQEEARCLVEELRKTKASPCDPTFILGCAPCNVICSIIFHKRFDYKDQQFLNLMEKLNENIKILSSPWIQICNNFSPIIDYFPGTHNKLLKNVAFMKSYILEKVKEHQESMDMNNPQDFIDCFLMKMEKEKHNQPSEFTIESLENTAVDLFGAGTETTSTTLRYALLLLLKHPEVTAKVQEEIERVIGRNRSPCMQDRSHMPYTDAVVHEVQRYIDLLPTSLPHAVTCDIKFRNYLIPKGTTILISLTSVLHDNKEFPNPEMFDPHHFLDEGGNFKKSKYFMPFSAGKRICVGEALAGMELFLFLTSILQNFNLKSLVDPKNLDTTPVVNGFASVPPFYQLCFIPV

Which IC50 [1] does the source give for `Cc1nc2c(C#N)cccc2n1-c1ccc(C(=O)NC2CC2)s1` here?
The IC50 was greater than 10000 nM.

What about the IC50 [2] of the same compound?
The IC50 was 40 nM.

What about the Vd [3] of the same compound?
The Vd was 0.995 L/kg.

What about the inhibition [4] of the same compound?
The inhibition was “Active”.

What about the fraction unbound [5] of the same compound?
Its fraction unbound is 0.182.

What about the Cmax [6] of the same compound?
The Cmax was 1110 ng/mL.

And the fraction unbound [7]?
Its fraction unbound is 0.22.

What about the ED50 [8] of the same compound?
Its ED50 is 13 mg/kg/day.

What about the ED90 [8] of the same compound?
Its ED90 is 27 mg/kg/day.

What about the ED99 [8] of the same compound?
Its ED99 is 60 mg/kg/day.

What about the IC50 [9] of the same compound?
The IC50 was greater than 10000 nM.

What about the Activity [10] of the same compound?
Its Activity is “Non-toxic”.

And the Activity [11]?
The Activity was “Non-toxic”.

What about the inhibition [12] of the same compound?
Its inhibition is “Active”.

What about the ED50 [13] of the same compound?
Its ED50 is 13 mg/kg/day.

What about the ED90 [13] of the same compound?
Its ED90 is 28 mg/kg/day.

What about the ED99 [13] of the same compound?
The ED99 was 62 mg/kg/day.

And the IC50 [14]?
Its IC50 is greater than 10000 nM.

And the Activity [15]?
Its Activity is “Non-toxic”.

And the AUC [16]?
Its AUC is 1500 ng·h/mL.

And the half-life [17]?
Its half-life is 31.2 min.

And the NOAEL at 168 h [18]?
Its NOAEL at 168 h is greater than 600 mg/kg.

And the half-life [19]?
The half-life was 51 min.

What about the IC50 [20] of the same compound?
The IC50 was greater than 10000 nM.

What about the AUC(0-inf) [21] of the same compound?
The AUC(0-inf) was 1040 ng·h/mL.

And the AUC [22]?
The AUC was 359 ng·h/mL.

And the AUC at 168 h [23]?
The AUC at 168 h was 328000 ng·h/mL.

And the CLhep predicted [24]?
The CLhep predicted was less than 4 mL/min/kg.

And the bioavailability [25]?
The bioavailability was 49%.

And the AUC(0-inf) [26]?
Its AUC(0-inf) is 703 ng·h/mL.

What about the CLhep predicted [27] of the same compound?
Its CLhep predicted is 26 mL/min/kg.

And the fraction unbound [28]?
Its fraction unbound is 0.112.

And the fraction unbound [29]?
Its fraction unbound is 0.11.

And the Activity [30]?
The Activity was “Non-toxic”.

What about the IC50 [31] of the same compound?
The IC50 was 10 nM.

What about the Vd [32] of the same compound?
The Vd was 0.279 L/kg.

What about the IC50 [33] of the same compound?
The IC50 was greater than 10000 nM.

What about the clearance [34] of the same compound?
The clearance was 24 mL/min/kg.

What about the Activity [35] of the same compound?
Its Activity is “Non-toxic”.

What about the Papp [36] of the same compound?
Its Papp is 49 ×10⁻⁶ cm/s.

And the Activity [37]?
Its Activity is “Non-toxic”.

What about the Cmax [38] of the same compound?
The Cmax was 618 ng/mL.

What about the IC50 [39] of the same compound?
The IC50 was 7 nM.

And the F [40]?
Its F is 19%.

What about the Cmax [41] of the same compound?
Its Cmax is 29000 ng/mL.

And the fraction unbound [42]?
Its fraction unbound is 0.312.

And the clearance [43]?
Its clearance is 6.7 mL/min/kg.
